Shown are actives, neighbours in structure and some others; about 2.7% of the full set was active somewhere.
NR2E3 ag-1: NR2E3 (human) agonism; Q9Y5X4; GST-NR2E3/biotin-RetCOR TR-FRET, 1536-well; inhibition of corepressor binding, % at 4.78 µM; 320,000 compounds, 0.12% hits; AID 2300;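 active = percent inhibition above the cutoff of mean plus 3 SD of all tested compounds, set per screening campaign, cut at about 20% in these data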
Target sequence (Q9Y5X4 whole entry, looked up): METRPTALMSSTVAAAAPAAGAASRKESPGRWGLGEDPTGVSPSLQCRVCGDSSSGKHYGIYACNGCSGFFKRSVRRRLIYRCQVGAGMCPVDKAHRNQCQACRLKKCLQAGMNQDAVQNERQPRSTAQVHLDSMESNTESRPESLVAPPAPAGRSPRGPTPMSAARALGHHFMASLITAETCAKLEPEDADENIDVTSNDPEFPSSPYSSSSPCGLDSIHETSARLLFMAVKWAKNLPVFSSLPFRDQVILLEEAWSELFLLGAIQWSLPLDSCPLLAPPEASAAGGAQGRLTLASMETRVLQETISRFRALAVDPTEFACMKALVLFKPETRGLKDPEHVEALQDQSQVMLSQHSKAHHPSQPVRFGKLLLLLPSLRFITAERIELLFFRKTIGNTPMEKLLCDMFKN
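System: GST-tagged NR2E3 plus biotinylated RetCOR corepressor; Amount: 1.35 nM GST-tagged NR2E3 final; Dosing: single nominal compound dose of 4.8 µM; Schedule: 5 h incubation at 4 °C; Technique: TR-FRET with europium anti-GST and streptavidin-D2, 340 nm excitation; Controls: biotin wells as high control, 0.6% DMSO wells as low control.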
PG9 binder: small molecules binding HIV-1 gp120 antibody PG9; inhibition, % at 6.7 µM; 360,000 compounds, 0.43% hits; TR-FRET gp120-PG9 antibody binding; in the data active = inhibition above about 8.5%
MC4R barr agon: human MC4R agonism via beta-arrestin. U2OS MC4R beta-arrestin complementation, luminescence; percent of melanotan II response, DMSO zero. activation, % at 8.9 µM. 360,000 compounds, 0.98% hits;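 active = activation above a per-plate cutoff, the mean activation of sample wells on that plate plus 3 SD, cut at about 8% in these data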
MC4R antag cAMP: blocks human MC4R cAMP signaling; inhibition, % at 6.5 µM; AID 540295; 360,000 compounds, 0.48% hits; MC4R-expressing cells, MTII-stimulated cAMP, LANCE TR-FRET;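 active = inhibition above its plate's cutoff, the mean of tested wells on that plate plus 3 SD, cut at about 29% in these data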
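System – human MC4R-expressing U2OS cells · Also added – Melanotan II · Dosing – one concentration, 6.5 µM nominal · Timing – 30-min compound, 1-h challenge, 1-h detection, room temperature · Measured by – Eu-cAMP/anti-cAMP TR-FRET, emission 671 nm · Replicates – singlicate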
NR2E3 ag-2: human photoreceptor-specific nuclear receptor agonism; Q9Y5X4; CHO-S Gal4-NCOR/VP16-NR2E3 two-hybrid, luciferase; inhibition of corepressor binding, % at 3.98 µM; 360,000 compounds, 0.35% hits; AID 602229;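 active = inhibition above the mean of all tested compounds plus 3 SD, cut at about 70% in these data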;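 note: higher means lower luciferase signal from less NR2E3 corepressor binding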
NR1D1 modulator: modulators of human Rev-erb alpha DNA binding. P20393. Rev-erbα–FITC-DNA binding, fluorescence polarization, 90 min. activity, % at 10 µM. 370,000 compounds, 0.79% hits. AID 1259318;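 active = activity above about 14%, limit read from the data; passing the limit was not always enough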
MC4R barr ag: human MC4R beta-arrestin agonism confirmation; activation, % at 8.9 µM; 2,400 compounds, 31% hits; shares compounds with MC4R barr agon; U2OS MC4R beta-arrestin recruitment, luminescence; scaled DMSO 0%, Melanotan II 100%;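 active = mean activation across replicates above the hit cutoff set in the earlier primary screen, cut at about 8% in these data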
MOR DOR agonist: activates mu-delta opioid heterodimer, MC4R agonist counter-screen | shares compounds with MC4R barr agon | U2OS PathHunter beta-arrestin, beta-gal luminescence; percent of deltorphin B response, DMSO zero | 2,400 compounds, 5.8% hits | activation, % at 9.2 µM | AID 602194;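 active = mean activation across replicates exceeds the hit threshold derived in the earlier primary screen, cut at about 18% in these data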
Numbers stand for hits; 0 = inactive; - = no result given.

SMILES	NR2E3 ag-1	PG9 binder	MC4R barr agon	MC4R antag cAMP	NR2E3 ag-2	NR1D1 modulator	MC4R barr ag	MOR DOR agonist
O=C(Nc1cccc(O)c1)c1cc2nc(-c3ccccc3)cc(-c3ccccc3)n2n1	0	0	12.4	0	0	0	0	0
Cc1ccc(-c2c3c(nc4sc(C(N)=O)c(N)c24)CCC3)cc1	0	0	0	0	0	0	-	-
O=C(CSc1ccc2ccccc2c1)NCc1cccs1	0	0	0	0	0	0	-	-
CC(C)NC(=O)N(C)C[C@H]1Oc2ccc(NS(=O)(=O)c3cccs3)cc2C(=O)N([C@H](C)CO)C[C@@H]1C	-	0	0	0	0	0	-	-
CCNC(=S)N/N=C/c1cc(Br)cc(Br)c1OC	0	0	12	0	0	0	0	0
Cc1ccnc(NC(=O)c2ccc(COc3c(F)c(F)cc(F)c3F)o2)c1	0	0	0	0	0	0	-	-
CC1(C)Cc2cccc(Oc3cc(NN4CCCCC4)c([N+](=O)[O-])cc3[N+](=O)[O-])c2O1	0	0	0	0	0	0	-	-
COc1ccc(-c2cnc3c(NC=O)cc(-c4ccoc4)cn23)cc1OC	-	0	15	0	0	0	9.3	0
N#CC1=C(N)SC(N)=C(C#N)C1CCc1ccccc1	0	0	0	0	0	0	-	-
CC(=NNC(=S)N1CCCCCC1)c1cccc2cccnc12	-	0	0	0	0	0	-	-
Nc1c2nc(-c3ccccc3)[nH]c(=O)c2nc(=O)n1-c1ccccc1	0	0	15	0	0	0	0	0
COc1cccc(/C=N/NC(=O)C(=O)Nc2ccccc2OC(F)(F)C(F)F)c1	0	0	15.6	0	0	0	0	0
C=CCn1c(SCC(=O)Nc2ncc(Cc3ccc(C)c(Cl)c3)s2)nnc1-c1ccncc1	0	0	30.5	0	0	0	15.7	0
NC(CCc1ccccc1)c1csc(Nc2ccc(C(F)(F)F)cn2)n1 (centres undefined)	-	0	17.0	0	0	0	0	0
CC(C)(C)n1nnnc1C(c1cc2cc3c(cc2[nH]c1=O)OCCO3)N1CCSCC1 (centres undefined)	0	0	0	0	0	0	-	-
CC(C)Oc1ccc(C(CCNCc2ccc(O)cc2)c2ccccc2)cc1 (centres undefined)	-	0	12	0	0	0	24	24
Cc1ccc(C(=O)Nc2ncc(Cc3ccc(SC(F)F)cc3)s2)cc1	0	0	17.5	0	0	0	9.0	0
O=C(Nc1ccc2c(c1)OCO2)c1cc2n(n1)C(C(F)(F)F)CC(c1ccccc1)N2 (centres undefined)	0	0	15	0	0	0	0	0
COc1ccc(OCCn2cc(/C=C(\C#N)C(=O)NCc3ccco3)c3ccccc32)cc1	0	0	50	0	0	0	52	30
N=c1n(CCN2CCCCC2)c2ccccc2n1CC(=O)c1cccc([N+](=O)[O-])c1	0	0	11.2	0	0	0	0	-
CC(=O)c1cccc(NC(=O)C2CCCN2S(=O)(=O)c2cccc3cccnc23)c1 (centres undefined)	0	0	0	0	0	0	-	-
O=C(O)C1CC=CCC1C(=O)NCCCN1CCCC1=O (centres undefined)	0	0	0	0	0	0	-	-
COc1ccc(C2CC(c3ccc(Cl)cc3Cl)Nc3nc(N)nn32)cc1 (centres undefined)	0	0	0	0	0	0	-	-
CN(CCOc1ccc(Cl)cc1)CC(=O)Nc1ccc(OC(F)F)cc1	0	0	0	0	0	0	-	-
CCc1ccc(Nc2nnc(SCC(=O)N(C)C3CCS(=O)(=O)C3)s2)cc1 (centres undefined)	0	0	0	0	0	0	-	-
SMILES	NR2E3 ag-1	PG9 binder	MC4R barr agon	MC4R antag cAMP	NR2E3 ag-2	NR1D1 modulator	MC4R barr ag	MOR DOR agonist
COc1ccc(O)c(-c2cc(C(F)(F)C(F)F)nc(-c3ccccc3)n2)c1	0	0	14.0	0	0	0	17.0	0
CCCn1c(SCC(=O)NC2CCCCC2)nnc1-c1ccccn1	0	0	0	0	0	0	-	-
O=C(Nc1ccc(F)cc1F)c1csc(-c2cccs2)n1	0	0	14.6	0	0	0	0	0
CCC1=NN2C(=N)/C(=C\c3cccn3-c3c(C)cccc3C)C(=O)N=C2S1	0	0	0	0	0	0	-	-
O=C1NC(c2ccc3c(c2)OCO3)c2c(-c3ccccc3)n[nH]c21 (centres undefined)	-	0	-	-	-	0	-	-
Cn1cnnc1SCC(=O)NC1CCCC1	0	0	0	0	0	0	-	-
CCCCCCCCCCS(=O)(=O)N/N=C/c1ccc([N+](=O)[O-])cc1	0	0	13.1	0	0	0	0	0
CN1/C(=C/c2cccc[n+]2CCO)Sc2ccccc21	0	0	0	0	0	0	-	-
COc1ccc(/C=C/C(=O)Oc2ccc(/C=N/NC(=O)c3ccccc3)cc2)cc1OC	0	0	23.3	0	0	0	0	21.5
CCOc1ccc(NC(=S)NC(=O)/C=C/c2ccc(OC)c(OC)c2)c([N+](=O)[O-])c1	0	0	17	0	0	0	12	0
COc1cc(OC)cc(-c2sc3ccc(OC)cc3c2C#CC2(N)CCCCC2)c1	-	0	21	0	0	0	14	0
Cn1c(-c2ccc(Cl)cc2)ccc(C#N)c1=O	0	0	10.9	0	0	0	0	0
CCN(CC)S(=O)(=O)c1ccc(-c2nnc(SCC(=O)Nc3ccc4c(c3)OCO4)o2)cc1	0	0	10.0	0	0	0	0	0
O=C(CCN1C(=O)/C(=C/c2ccccc2F)SC1=S)NC1C=CS(=O)(=O)C1 (centres undefined)	0	0	10.3	0	0	0	0	0
Cc1ccc(Cc2nc3ccccc3[nH]2)cc1	-	0	0	0	0	0	-	-
COc1ccc(Nc2ncnc3ccc(C)cc23)cc1	0	0	0	0	0	0	-	-
CCCCCn1c(SCC(=O)OCC)nc2cc(C(=O)NCc3ccco3)ccc2c1=O	0	0	13	0	0	0	0	31
COc1ccc(-c2nc(-c3ccccc3)c(-c3cccs3)[nH]2)cc1OC	0	0	0	0	0	0	-	-
O=C(Nc1ccc(Cl)c(Cl)c1)c1ccc(Cl)c(Cl)c1	0	0	14.4	0	0	0	0	0
O=C(Nc1cccc(NC(=O)c2cccc(F)c2)n1)c1cccc(F)c1	0	0	0	0	0	0	-	-
Cc1cc(/C=C2/NC(=O)N(Cc3ccccc3F)C2=O)c(C)n1-c1ccccn1	0	0	0	0	0	0	-	-
COc1cccc(OC)c1C(=O)Nc1ccc(N2CCN(C(=O)c3ccco3)CC2)cc1	0	0	0	0	0	0	-	-
Cc1nc(SCc2nc3ccc(F)cc3[nH]2)c2oc3ccccc3c2n1	-	0	0	0	0	0	-	-
